Assay outcomes from PubChem BioAssay.
An excerpt weighted towards active compounds, which were near 1.8% of everything screened.
NPY-Y1 PAM-ag – potentiators or agonists of human neuropeptide Y receptor Y1; P25929; NPY-Y1 expressing cells, potentiator/agonist activation; activation, % at 3.6 µM; 220,000 tested, 0.37% active; AID 1304; in the data active = activation above about 33%, passing the limit was not always enough;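 also: cells stimulated with NPY at EC10 then isoproterenol at EC100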
NPY-Y2 antag – NPY-Y2 (human) receptor antagonism; P49146; NPY-Y2 expressing cells, antagonist mode; inhibition, % at 2.7 µM; 140,000 tested, 0.99% active; in the data active = inhibition above about 17%
Target sequence (P49146 whole entry, looked up): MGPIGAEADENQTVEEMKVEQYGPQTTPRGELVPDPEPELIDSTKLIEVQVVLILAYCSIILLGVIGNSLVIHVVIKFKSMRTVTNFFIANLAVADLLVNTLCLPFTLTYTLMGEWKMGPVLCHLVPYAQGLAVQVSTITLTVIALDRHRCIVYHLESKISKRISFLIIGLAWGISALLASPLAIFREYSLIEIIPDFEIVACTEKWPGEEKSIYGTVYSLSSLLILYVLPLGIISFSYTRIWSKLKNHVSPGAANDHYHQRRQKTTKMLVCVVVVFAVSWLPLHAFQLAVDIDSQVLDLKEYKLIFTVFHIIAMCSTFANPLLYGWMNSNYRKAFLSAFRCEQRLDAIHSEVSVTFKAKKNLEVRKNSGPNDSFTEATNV
NPY2 pot ag – human NPY-Y2 potentiation or agonism, primary screen; cells expressing NPY-Y2, potentiator/agonist read-out; P49146; activation, % at 3.6 µM; 220,000 tested, 0.45% active; in the data active = activation above about 27%;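 also: cells stimulated with NPY near EC25 plus isoproterenol at EC100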
NPY-Y1 antag – NPY-Y1 (human) receptor antagonism | 200,000 tested, 1% active | HEK293-CNG Y1 cells, membrane potential fluorescence; NPY at EC95, then isoproterenol | P25929 | inhibition, % at 3.6 µM;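 active = inhibition above the campaign mean inhibition of all tested compounds plus 3 SD, cut at about 20% in these data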
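Assay system: HEK293 cells with Y1 receptor plus CNG channel | Probe or stimulus: NPY (25 nM), isoproterenol (1 µM), Ro 20-1724 (25 µM) | Timing: Compound incubation 1 h at room temperature, readout 45 min post-stimulation | Measured by: Membrane-potential fluorescent dye readout | Benchmarks: High control isoproterenol alone, low control NPY with isoproterenol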
Numbers stand for hits; - = inactive; . = not tested or not shown.

SMILES | NPY-Y1 PAM-ag | NPY-Y2 antag | NPY2 pot ag | NPY-Y1 antag
COC(=O)Cc1c[nH]c2cccc(OCC(O)CN(Cc3ccccc3)C(C)C)c12 (stereo unspecified) | 97.3 | - | 89.9 | -
Cc1cccc(CCNS(=O)(=O)c2ccc(S(=O)(=O)N3CCC(C)CC3)cc2)c1 | - | - | - | 22
COc1ccccc1NC(=O)c1ccccc1-c1nc(-c2ccccc2OC)no1 | - | - | - | -
O=C(NCCN1CCCOC1=O)C(=O)NCCN1CCCOC1=O | - | . | - | .
CC1(C)C(N(O)C(=O)Nc2ccc(Cl)cc2)N(c2ccc(Cl)cc2)C(=O)N1CC(=O)NN (stereo unspecified) | 40.8 | - | 43.2 | -
COC(=O)/C(=N/Nc1ccc(C)cc1)N1CCCc2ccccc21 | - | 19 | - | 29
NC(=O)c1cc(N=Nc2c(N)[nH]n(-c3c(Cl)cc(Cl)cc3Cl)c2=O)ccc1Cl | - | . | - | -
Cc1ccccc1Nc1c(-c2ccccn2)nc2ccccn12 | 34.6 | . | 34.6 | -
CC(C)(C)NS(=O)(=O)c1ccc(NS(=O)(=O)c2ccc(F)cc2)cc1 | - | - | 90 | -
Cc1csc(NC(=O)CN2C(=O)c3ccccc3C2=O)c1C(N)=O | - | . | - | .
Cc1ccc(NC(=O)c2c(C)nn(-c3ccccc3)c2Cl)c(C)c1 | - | - | - | -
CCc1ccc(CN(C)C(=O)CCc2nnc(COc3ccccc3)o2)cc1 | - | . | - | -
CS(=O)c1nc(-c2ccc(Br)cc2)cc(-c2ccccc2)c1C#N (stereo unspecified) | 101 | - | 66 | -
COc1ccc(-n2cc(CNCCCN3CCCC3=O)c(-c3ccccc3Cl)n2)cc1 | - | . | - | 20.5
CCC(=O)N(CCC(c1ccco1)c1ccccc1OC)Cc1cccs1 (stereo unspecified) | - | 22 | - | 25
CN(Cc1ccccc1)CC(O)COc1ccc(CNCCc2cccnc2)cc1 (stereo unspecified) | - | . | - | -
O=C(Nc1ccc(Cl)cc1)c1cc2c(cc1O)[nH]c1ccccc12 | - | . | - | .
Cc1ccc(C)c(OCC(=O)Nc2nonc2NC(=O)COc2cc(C)ccc2C)c1 | - | 21 | - | 24
Oc1ccccc1-c1cc(-c2ccco2)[nH]n1 | - | - | - | -
C=CCSc1nc(N)c(C#N)c(-c2ccc(C)cc2)c1C#N | 44.8 | - | 45.1 | -
Cc1cccc(OCCn2c(NC(=O)c3ccco3)nc3ccccc32)c1 | - | 37.0 | - | 33.5
O=C(C1CCC1)N1CCc2cc(S(=O)(=O)NCC3COc4ccccc4O3)ccc21 (stereo unspecified) | - | 20 | - | 24
COc1ccc2nc(Nc3nc(C)c(C(C)=O)s3)sc2c1 | 40.7 | - | 34.2 | -
O=C(COC(=O)c1c2c(nc3ccccc13)CCCC2)Nc1ccc2c(c1)OCO2 | - | 17 | - | 20
Brc1cc2c(cc1Br)OCCOCCOCCOCCO2 | - | . | - | -
SMILES | NPY-Y1 PAM-ag | NPY-Y2 antag | NPY2 pot ag | NPY-Y1 antag
CCC(c1nnnn1Cc1ccc(F)cc1)N1CCN(C2CCCCC2)CC1 (stereo unspecified) | - | 37.4 | - | 38.5
N#C/C(=N\Nc1cccc(Cl)c1)C(=O)c1ccccc1 | - | - | - | -
Nc1c(C(=O)NCCN2CCOCC2)c2nc3ccccc3nc2n1-c1ccc2c(c1)OCO2 | - | - | - | -
c1ccc2c(c1)CCN(c1nc(CN3CCOCC3)nc3sc4c(c13)CCCC4)C2 | - | 23 | - | 23
COc1ccccc1OCCCn1c(=O)oc2ccc(C)cc21 | - | - | - | -
CC1Cc2ccccc2N1Cc1nc2cc(Cl)ccc2c(=O)[nH]1 (stereo unspecified) | 65.3 | - | 61.1 | -
CCOC(=O)CSc1nc2c(sc(=S)n2-c2ccccc2OC)c(=O)n1Cc1ccco1 | - | 27 | - | 34
C/C(NC(=O)c1cccs1)=C1\C(=O)C[C@@H]2[C@H]1C2(C)C | - | - | - | 22
c1ccc(Cn2c3ccccc3c3nnc(SCCN4CCCCC4)nc32)cc1 | - | . | - | .
COc1ccc(-c2cc(N)n(S(=O)(=O)c3c(F)c(F)c(F)c(F)c3F)n2)cc1OC | - | 98.5 | - | 87.4
Cc1ccc(S(=O)(=O)N2CCC(C(=O)O)CC2)cc1 | - | . | - | -
c1ccc(-c2cn(-c3ccccc3)c3[n+]2CCS3)cc1 | - | . | - | -
COc1cccc(CNC(=O)N[C@@H](C)C(=O)O)c1 | - | . | - | .
O=C(Nc1cccc(Cl)c1)OCc1cnc(Cl)s1 | - | - | - | -
O=[N+]([O-])c1ccc2c(c1Nc1ccccc1)=NC1(CCCCC1)N=2 | - | - | - | -
Nc1nc(Nc2cccc(F)c2)nc2ccccc12 | 42 | - | 43 | -
CCC/C(O)=C1\C(=O)CCCC1=NCCc1c(C)[nH]c2ccc(OC)cc12 | - | . | - | -
CC(=O)Oc1c(C)cc(Cl)cc1C(=O)Nc1ccc([N+](=O)[O-])cc1Cl | - | 20 | - | -
COc1ccc(Nc2c([N+](=O)[O-])ccc3c2=NC2(CCCCC2)N=3)cc1 | 44 | . | 38 | -
Cn1cnnc1SCCOc1ccc(Cl)cc1 | - | . | - | -
COc1ccc(CNc2nc3ccccc3n2CCN2CCCCC2)c(OC)c1 | - | 26 | - | 29
O=C(Nc1n[nH]c(C(F)(F)F)n1)C1CC1 | - | . | - | -
Cc1ccc(NC(=O)COc2ccccc2CNC(C)(C)CC(C)(C)C)cc1 | - | 25.2 | - | 30.0
Cc1cc(C)c(C(=O)CSc2nnc(C)c(=O)[nH]2)cc1C | - | . | - | -
COC(=O)CN1C(=S)N(Cc2ccccc2)C(=O)C1CC(=O)Nc1ccc(Br)cc1 (stereo unspecified) | 44 | - | 35 | -
SMILES | NPY-Y1 PAM-ag | NPY-Y2 antag | NPY2 pot ag | NPY-Y1 antag
COc1ccc(S(=O)(=O)n2nc(-c3cc(OC)c(OC)c(OC)c3)cc2N)cc1OC | - | - | - | -
O=C(Nc1nc2ccccc2n1CCOc1ccc(Cl)cc1)c1ccco1 | - | 31.4 | - | 24.1
Cc1ccc(-c2nn3c(C)nnc3c3ccccc23)cc1S(=O)(=O)NCCO | - | . | - | -
COc1cccc(CNc2nc3ccccc3n2CCN2CCCCC2)c1OC | - | 25 | - | 42
O=C(Nc1nccs1)c1ccc(S(=O)(=O)NCC2CCCCC2)cc1 | 42.1 | - | - | -
CC(=O)n1cc(N(C(=O)CCl)c2ccc(Cl)cc2)c2ccccc21 | 66 | . | 50 | .
CC(C)CCOc1ccc(C2CC(=O)N(C)C2=O)cc1 (stereo unspecified) | - | . | - | -
COc1ccccc1C(CC(=O)c1ccccc1)CC(=O)c1ccccc1 | - | . | - | 21
CC(=O)c1c(C)nc2ccc(Br)cc2c1-c1ccccc1 | - | . | - | 21.7
S=C(NCCc1ccccc1)N/N=C/c1c(Cl)cccc1Cl | - | 23 | - | 22
Cc1ccc2nc(NC(=O)COC(=O)c3ccco3)sc2c1 | - | - | - | -
CN(C)c1nc(NCc2ccccc2)nc(SCC(=O)Nc2ccccc2Cl)n1 | - | 42.9 | - | 25.6
O=C(Nc1ccc(Cl)cc1F)c1ccc(COc2c(F)c(F)c(F)c(F)c2F)o1 | - | - | - | -
